Key:
[1] = Tmax in cynomolgus monkey plasma at 50 mg/kg, po qd for 4 days; format: ADME, organism-based, Macaca fascicularis; set-up: dose 50 mg/kg, route oral
In short: (§1)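 Oral gavage (dog gastric, monkey nasogastric), 50 mg/kg in 20% w/v hydroxypropyl-β-cyclodextrin in water, 2.5 mL/kg, once daily for 4 consecutive days. Blood sampled into K2EDTA at 1, 2, 4, 6, 12 and 24 h postdose on day 3. Prodrug in plasma quantified by LC/MS/MS, noncompartmental analysis.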

CCRF-CEM = assay: Cytotoxicity against human CEM cells at 100 uM; format: cell-based
In short: (§2)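 Huh7, HepG2 and BxPC3 cells at 2 × 10^3 per well, CEM at 5 × 10^3 per well. Compound serially diluted from 100 μM, 8 days at 37 °C. MTS added for 2 h, absorbance read at 490 nm with medium-only blanks. CC50 taken relative to untreated cells.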

Canis familiaris [2] = assay: Metabolic stability in dog liver assessed as prodrug level at 50 mg/kg, po; format: ADME, organism-based, Canis lupus familiaris; set-up: dose 50 mg/kg, route oral; conditions: in vivo
In short: (§3)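 Dogs and cynomolgus monkeys gavaged once daily with 50 mg/kg in 20% w/v hydroxypropyl-β-cyclodextrin for 4 days. At 4 h postdose on day 4, under pentobarbital, the liver was perfused with ice-cold saline via a portal cannula. Five lobe samples were snap-frozen and homogenized in 3 volumes of cold 70% methanol with 20 mM EDTA/EGTA. Prodrug and triphosphate measured by LC/MS/MS.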

Canis familiaris [3] = assay: Metabolic stability in dog liver assessed as 2'-F-2'-C-Methyluridine-5''-triphosphate level at 50 mg/kg, po; format: ADME, organism-based, Canis lupus familiaris; set-up: dose 50 mg/kg, route oral; conditions: in vivo; in short: as §3
Rattus norvegicus [4] = assay: Toxicity in rat assessed as change in liver weight at 50 to 1800 mg/kg, po after 14 days; format: organism-based; set-up: dose 50-1800 mg/kg, route oral; conditions: in vivo, 336 h
In short: (§4)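 Rats (CD SD, 4–5 weeks, 76–100 g) given a single oral dose of 50, 300 or 1800 mg/kg, or vehicle (30% PEG400/30% Tween 20/20% corn oil/20% water). Observed daily for 14 days with daily body weights. Necropsy on day 15 with macroscopic examination and liver and paired kidney weights.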

Rattus norvegicus [5] = assay: Toxicity in rat assessed as change in kidney weight at 50 to 1800 mg/kg, po after 14 days; format: organism-based; set-up: dose 50-1800 mg/kg, route oral; conditions: in vivo, 336 h; in short: as §4
[6] = Tmax in dog plasma at 50 mg/kg, po qd for 4 days; format: ADME, organism-based, Canis lupus familiaris; set-up: dose 50 mg/kg, route oral; in short: as §1
Rattus norvegicus [7] = assay: Cmax in rat liver assessed as 2'-F-2'-C-Methyluridine-5''-TP level at 50 mg/kg, po; format: ADME, organism-based; set-up: dose 50 mg/kg, route oral; conditions: in vivo
In short: (§5)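 Rats given a single oral gavage dose of 50 mg/kg in 0.5% carboxymethylcellulose sodium, 5 mL/kg. Livers taken at 0.5, 1, 2, 4, 6 and 12 h after CO2 sacrifice and ice-cold saline perfusion, then snap-frozen. Homogenized in 3 volumes of cold 70% methanol with 20 mM EDTA/EGTA. Triphosphate measured by LC/MS/MS (ESI, MRM negative mode), noncompartmental analysis.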

[8] = Half life in human liver S9 fraction at 100 uM; format: ADME, subcellular
In short: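 Compound at 100 μM in 50 mM K2HPO4 pH 7.4 with 5 mM MgCl2. Started with 4 mg/mL human liver S9 at 37 °C. Samples at 0–24 h quenched with acetonitrile. Parent remaining measured by LC/MS/MS peak area relative to 0 h, and half-life calculated.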

Hepatitis C virus [9] = assay: Antiviral activity against HCV infected in human clone A cells assessed as inhibition of cellular rRNA replication at 50 uM; format: functional, Hepacivirus hominis
Rattus norvegicus [10] = assay: Tmax in rat liver assessed as 2'-F-2'-C-Methyluridine-5''-TP level at 50 mg/kg, po; format: ADME, organism-based; set-up: dose 50 mg/kg, route oral; conditions: in vivo; in short: as §5
HepG2 = assay: Cytotoxicity against human HepG2 cells at 100 uM; format: cell-based; conditions: hepg2, 100 µM; in short: as §2
Hepatitis C virus [11] = assay: Antiviral activity against HCV infected in human clone A cells; format: functional, Hepacivirus hominis; conditions: Hepatitis C virus
In short: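 Clone A replicon cells seeded at 1500 cells/well. Compounds serially diluted in G418-free culture medium and added, then incubated 4 days at 37 °C in 5% CO2. HCV RNA quantified by real-time RT-PCR as ΔCt relative to the mean no-drug control.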

[12] = Permeability by PAMPA assay; format: ADME; conditions: read-out: permeability
In short: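 PAMPA with a lecithin-in-dodecane (20 mg/mL) coated filter donor. Donor held 200 μg/mL compound in PBS pH 7.4 with 2% DMSO; acceptor held PBS with 2% DMSO. Left 24 h. Donor and acceptor concentrations measured by LC/MS/MS (MRM), and Pe calculated from concentrations, volumes, filter area and time.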

Cynomolgus monkey [13] = assay: Metabolic stability in cynomolgus monkey liver assessed as 2'-F-2'-C-Methyluridine-5''-triphosphate level at 50 mg/kg, po; format: ADME, organism-based, Macaca fascicularis; set-up: dose 50 mg/kg, route oral; conditions: in vivo; in short: as §3
[14] = Cytotoxicity against human erythroid progenitor cells after 14 to 16 days
[15] = Cytotoxicity against HuH7 cells at 100 uM; format: cell-based; conditions: human, huh-7, 100 µM; in short: as §2
Rattus norvegicus [16] = assay: AUC (0 to infinity) in rat liver assessed as 2'-F-2'-C-Methyluridine-5''-TP level at 50 mg/kg, po; format: ADME, organism-based; set-up: time infinity, dose 50 mg/kg, route oral; conditions: in vivo; in short: as §5
[17] = Half life in simulated gastric fluid at pH 1.2 at 50 ug/mL; format: physicochemical
In short: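 Compound at 50 μg/mL in simulated gastric fluid (pH 1.2) or simulated intestinal fluid (pH 7.5), 37 °C, 20 h. Injected by reverse-phase HPLC every 2 h, peak area at 260 nm. Percent parent remaining relative to 0 h, giving half-life.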

[18] = Cmax in cynomolgus monkey plasma at 50 mg/kg, po qd for 4 days; format: ADME, organism-based, Macaca fascicularis; set-up: dose 50 mg/kg, route oral; in short: as §1
Rattus norvegicus [19] = assay: Toxicity in rat assessed as change in macroscopic pathology at 50 to 1800 mg/kg, po after 14 days; format: organism-based; set-up: dose 50-1800 mg/kg, route oral; conditions: in vivo, 336 h; in short: as §4
Rattus norvegicus [20] = assay: AUC (0 to t) in rat liver assessed as 2'-F-2'-C-Methyluridine-5''-TP level at 50 mg/kg, po; format: ADME, organism-based; set-up: dose 50 mg/kg, route oral; conditions: in vivo; in short: as §5
[21] = Cytotoxicity against human BxPC3 cells at 100 uM; format: cell-based; conditions: bxpc-3, 100 µM; in short: as §2
Cynomolgus monkey [22] = assay: Metabolic stability in cynomolgus monkey liver assessed as prodrug level at 50 mg/kg, po; format: ADME, organism-based, Macaca fascicularis; set-up: dose 50 mg/kg, route oral; conditions: in vivo; in short: as §3
[23] = Cytotoxicity against human myeloid progenitor cells after 14 to 16 days
Rattus norvegicus [24] = assay: Toxicity in rat assessed as change in body weight at 50 to 1800 mg/kg, po after 14 days; format: organism-based; set-up: dose 50-1800 mg/kg, route oral; conditions: in vivo, 336 h; in short: as §4
[25] = AUC (0 to t) in dog plasma at 50 mg/kg, po qd for 4 days; format: ADME, organism-based, Canis lupus familiaris; set-up: dose 50 mg/kg, route oral; in short: as §1
[26] = Cmax in dog plasma at 50 mg/kg, po qd for 4 days; format: ADME, organism-based, Canis lupus familiaris; set-up: dose 50 mg/kg, route oral; in short: as §1
Rattus norvegicus [27] = assay: Toxicity in rat assessed as mortality at 50 to 1800 mg/kg, po after 14 days; format: organism-based; set-up: dose 50-1800 mg/kg, route oral; conditions: in vivo, 336 h; in short: as §4
[28] = AUC (0 to t) in cynomolgus monkey plasma at 50 mg/kg, po qd for 4 days; format: ADME, organism-based, Macaca fascicularis; set-up: dose 50 mg/kg, route oral; in short: as §1
[29] = AUC (0 to infinity) in dog plasma at 50 mg/kg, po qd for 4 days; format: ADME, organism-based, Canis lupus familiaris; set-up: time infinity, dose 50 mg/kg, route oral; in short: as §1
[30] = AUC (0 to infinity) in cynomolgus monkey plasma at 50 mg/kg, po qd for 4 days; format: ADME, organism-based, Macaca fascicularis; set-up: time infinity, dose 50 mg/kg, route oral; in short: as §1

CC(C)OC(=O)[C@H](C)NP(=O)(OC[C@H]1O[C@@H](n2ccc(=O)[nH]c2=O)[C@](C)(F)[C@@H]1O)Oc1ccccc1 (some centres not stated)
Tmax [1]: 1 h
Activity (CCRF-CEM): Non-toxic
Drug uptake (Canis familiaris [2]): 612 ng/g
Drug uptake (Canis familiaris [3]): 10560 ng/g
Activity (Rattus norvegicus [4]): Non-toxic
Activity (Rattus norvegicus [5]): Non-toxic
Tmax [6]: 0.5 h
Cmax (Rattus norvegicus [7]): 1934 ng/g
half-life at 100 µM [8]: 0.57 h
inhibition at 50 µM (Hepatitis C virus [9]): 25.9%
Tmax (Rattus norvegicus [10]): 4 h
Activity (HepG2): Non-toxic
EC90 (Hepatitis C virus [11]): 0.52 µM
Papp [12]: 0.046 ×10⁻⁶ cm/s
Drug uptake (Cynomolgus monkey [13]): 57 ng/g
IC50 [14]: > 50 µM
Activity [15]: Non-toxic
AUC (Rattus norvegicus [16]): 18080 ng·h/g
half-life at 50 ug/mL [17]: 22 h
Cmax [18]: 33 ng/mL
Activity (Rattus norvegicus [19]): Non-toxic
AUC (Rattus norvegicus [20]): 16796 ng·h/g
Activity [21]: Non-toxic
Drug uptake (Cynomolgus monkey [22]): 177 ng/g
IC50 [23]: > 50 µM
Activity (Rattus norvegicus [24]): Non-toxic
AUC(0-t) at 96 h [25]: 6890 ng·h/mL
Cmax [26]: 6180 ng/mL
Activity (Rattus norvegicus [27]): Non-toxic
AUC(0-t) at 96 h [28]: 86 ng·h/mL
AUC(0-inf) [29]: 6900 ng·h/mL
AUC(0-inf) [30]: 170 ng·h/mL
